From ChEMBL document CHEMBL2086252, “Syntheses and evaluation of anticonvulsant activity of novel branched alkyl carbamates” (J Med Chem, 2012)
The source made the active and inactive calls. The rule behind the calls is not given here.

How the values were obtained:
[1] = system: Rattus norvegicus; test: Neurotoxicity in pilocarpine-induced status epilepticus Sprague-Dawley albino rat model assessed as minimal motor impairment at 30 mg/kg, ip after 0.5 hrs by rotarod test; assay type: toxicity, organism-based; design: dose 30 mg/kg, route intraperitoneal; conditions: in vivo
Method in brief: (§1)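 Rat pilocarpine status epilepticus model: test carbamate given at 0 or 30 min after the first observed Racine stage 3 motor seizure, which marks SE onset. Neurotoxicity was scored within the same model.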

[2] = system: Rattus norvegicus; test: Anticonvulsant activity in Sprague-Dawley albino rat assessed as protection against maximal electroshock-induced seizures at 30 mg/kg, po after 1 hr; assay type: functional, organism-based; design: dose 30 mg/kg
Method in brief: (§2)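 Rats dosed orally. Anti-MES protection was scored as animals protected over animals tested at each time after dosing. Neurotoxicity was scored as motor impairment or sedation, as animals affected over animals tested.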

[3] = system: Rattus norvegicus; test: Neurotoxicity in pilocarpine-induced status epilepticus Sprague-Dawley albino rat model assessed as minimal motor impairment at 100 mg/kg, ip after 0.5 hrs by rotarod test; assay type: toxicity, organism-based; design: dose 100 mg/kg, route intraperitoneal; conditions: in vivo
[4] = system: Mus musculus; test: Anticonvulsant activity in albino CF1 mouse assessed as protection against subcutaneous metrazol-induced seizures at 100 mg/kg, ip after 4 hrs; assay type: functional, organism-based; design: dose 100 mg/kg
Method in brief: (§3)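 Mice dosed ip at 30, 100 or 300 mg/kg, then tested 0.5 h and 4 h after administration in the MES or scMet test. Protection was recorded as animals protected over animals tested. Neurotoxicity was recorded as motor impairment or sedation, as animals affected over animals tested.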

[5] = system: Mus musculus; test: Anticonvulsant activity in albino CF1 mouse assessed as protection against subcutaneous metrazol-induced seizures at 300 mg/kg, ip after 0.5 hrs; assay type: functional, organism-based; design: dose 300 mg/kg; method in brief: as §3
[6] = system: Rattus norvegicus; test: Anticonvulsant activity in Sprague-Dawley albino rat assessed as protection against maximal electroshock-induced seizures at 30 mg/kg, po after 4 hrs; assay type: functional, organism-based; design: dose 30 mg/kg; method in brief: as §2
[7] = system: Rattus norvegicus; test: Anticonvulsant activity in Sprague-Dawley albino rat assessed as protection against maximal electroshock-induced seizures at 30 mg/kg, po after 2 hrs; assay type: functional, organism-based; design: dose 30 mg/kg; method in brief: as §2
[8] = system: Rattus norvegicus; test: Neurotoxicity in pilocarpine-induced status epilepticus Sprague-Dawley albino rat model assessed as minimal motor impairment at 30 mg/kg, ip after 1 hr by rotarod test; assay type: toxicity, organism-based; design: dose 30 mg/kg, route intraperitoneal; conditions: in vivo; method in brief: as §1
[9] = system: Rattus norvegicus; test: Anticonvulsant activity in Sprague-Dawley albino rat assessed as protection against maximal electroshock-induced seizures at 30 mg/kg, po after 15 mins; assay type: functional, organism-based; design: dose 30 mg/kg; method in brief: as §2
[10] = system: Rattus norvegicus; test: Neurotoxicity in pilocarpine-induced status epilepticus Sprague-Dawley albino rat model assessed as minimal motor impairment at 300 mg/kg, ip after 2 hrs by rotarod test; assay type: toxicity, organism-based; design: dose 300 mg/kg, route intraperitoneal; conditions: in vivo; method in brief: as §1
[11] = system: Rattus norvegicus; test: Neurotoxicity in pilocarpine-induced status epilepticus Sprague-Dawley albino rat model assessed as minimal motor impairment at 300 mg/kg, ip after 4 hrs by rotarod test; assay type: toxicity, organism-based; design: dose 300 mg/kg, route intraperitoneal; conditions: in vivo; method in brief: as §1
[12] = system: Mus musculus; test: Anticonvulsant activity in albino CF1 mouse assessed as protection against maximal electroshock-induced seizures at 30 mg/kg, ip after 4 hrs; assay type: functional, organism-based; design: dose 30 mg/kg; method in brief: as §3
[13] = system: Rattus norvegicus; test: Neurotoxicity in pilocarpine-induced status epilepticus Sprague-Dawley albino rat model assessed as minimal motor impairment at 100 mg/kg, ip after 2 hrs by rotarod test; assay type: toxicity, organism-based; design: dose 100 mg/kg, route intraperitoneal; conditions: in vivo
[14] = system: Mus musculus; test: Anticonvulsant activity in albino CF1 mouse assessed as protection against maximal electroshock-induced seizures at 300 mg/kg, ip after 4 hrs; assay type: functional, organism-based; design: dose 300 mg/kg; method in brief: as §3
[15] = system: Rattus norvegicus; test: Neurotoxicity in pilocarpine-induced status epilepticus Sprague-Dawley albino rat model assessed as minimal motor impairment at 30 mg/kg, ip after 2 hrs by rotarod test; assay type: toxicity, organism-based; design: dose 30 mg/kg, route intraperitoneal; conditions: in vivo; method in brief: as §1
[16] = system: Rattus norvegicus; test: Neurotoxicity in pilocarpine-induced status epilepticus Sprague-Dawley albino rat model assessed as minimal motor impairment at 300 mg/kg, ip after 0.5 hrs by rotarod test; assay type: toxicity, organism-based; design: dose 300 mg/kg, route intraperitoneal; conditions: in vivo; method in brief: as §1
[17] = system: Rattus norvegicus; test: Neurotoxicity in pilocarpine-induced status epilepticus Sprague-Dawley albino rat model assessed as minimal motor impairment at 30 mg/kg, ip after 0.25 hr by rotarod test; assay type: toxicity, organism-based; design: dose 30 mg/kg, route intraperitoneal; conditions: in vivo; method in brief: as §1
[18] = system: Mus musculus; test: Anticonvulsant activity in albino CF1 mouse assessed as protection against subcutaneous metrazol-induced seizures at 30 mg/kg, ip after 0.5 hrs; assay type: functional, organism-based; design: dose 30 mg/kg; method in brief: as §3
[19] = system: Rattus norvegicus; test: Neurotoxicity in Sprague-Dawley albino rat assessed as minimal motor impairment at 30 mg/kg, po by rotarod test; assay type: toxicity, organism-based; design: dose 30 mg/kg, route oral; conditions: in vivo; method in brief: as §2
[20] = system: Mus musculus; test: Anticonvulsant activity in albino CF1 mouse assessed as protection against subcutaneous metrazol-induced seizures at 300 mg/kg, ip after 4 hrs; assay type: functional, organism-based; design: dose 300 mg/kg; method in brief: as §3
[21] = system: Rattus norvegicus; test: Neurotoxicity in pilocarpine-induced status epilepticus Sprague-Dawley albino rat model assessed as minimal motor impairment at 300 mg/kg, ip after 1 hr by rotarod test; assay type: toxicity, organism-based; design: dose 300 mg/kg, route intraperitoneal; conditions: in vivo; method in brief: as §1
[22] = system: Mus musculus; test: Anticonvulsant activity in albino CF1 mouse assessed as protection against subcutaneous metrazol-induced seizures at 100 mg/kg, ip after 0.5 hrs; assay type: functional, organism-based; design: dose 100 mg/kg; method in brief: as §3
[23] = system: Rattus norvegicus; test: Neurotoxicity in pilocarpine-induced status epilepticus Sprague-Dawley albino rat model assessed as minimal motor impairment at 100 mg/kg, ip after 4 hrs by rotarod test; assay type: toxicity, organism-based; design: dose 100 mg/kg, route intraperitoneal; conditions: in vivo
[24] = system: Rattus norvegicus; test: Anticonvulsant activity in Sprague-Dawley albino rat assessed as protection against maximal electroshock-induced seizures at 30 mg/kg, po after 30 mins; assay type: functional, organism-based; design: dose 30 mg/kg; method in brief: as §2
[25] = system: Rattus norvegicus; test: Neurotoxicity in pilocarpine-induced status epilepticus Sprague-Dawley albino rat model assessed as minimal motor impairment at 300 mg/kg, ip after 0.25 hr by rotarod test; assay type: toxicity, organism-based; design: dose 300 mg/kg, route intraperitoneal; conditions: in vivo; method in brief: as §1
[26] = system: Rattus norvegicus; test: Neurotoxicity in pilocarpine-induced status epilepticus Sprague-Dawley albino rat model assessed as minimal motor impairment at 100 mg/kg, ip after 1 hr by rotarod test; assay type: toxicity, organism-based; design: dose 100 mg/kg, route intraperitoneal; conditions: in vivo
[27] = system: Mus musculus; test: Neurotoxicity in albino CF1 mouse assessed as minimal motor impairment at 30 mg/kg, ip after 0.5 hrs by rotarod test; assay type: toxicity, organism-based; design: dose 30 mg/kg, route intraperitoneal; conditions: in vivo; method in brief: as §3
[28] = system: Mus musculus; test: Anticonvulsant activity in albino CF1 mouse assessed as protection against subcutaneous metrazol-induced seizures at 30 mg/kg, ip after 4 hrs; assay type: functional, organism-based; design: dose 30 mg/kg; method in brief: as §3
[29] = system: Rattus norvegicus; test: Neurotoxicity in pilocarpine-induced status epilepticus Sprague-Dawley albino rat model assessed as minimal motor impairment at 30 mg/kg, ip after 4 hrs by rotarod test; assay type: toxicity, organism-based; design: dose 30 mg/kg, route intraperitoneal; conditions: in vivo; method in brief: as §1
[30] = system: Mus musculus; test: Anticonvulsant activity in albino CF1 mouse assessed as protection against maximal electroshock-induced seizures at 100 mg/kg, ip after 4 hrs; assay type: functional, organism-based; design: dose 100 mg/kg; method in brief: as §3
[31] = system: Mus musculus; test: Anticonvulsant activity in albino CF1 mouse assessed as protection against maximal electroshock-induced seizures at 30 mg/kg, ip after 0.5 hrs; assay type: functional, organism-based; design: dose 30 mg/kg; method in brief: as §3
[32] = system: Rattus norvegicus; test: Neurotoxicity in pilocarpine-induced status epilepticus Sprague-Dawley albino rat model assessed as minimal motor impairment at 100 mg/kg, ip after 0.25 hr by rotarod test; assay type: toxicity, organism-based; design: dose 100 mg/kg, route intraperitoneal; conditions: in vivo
[33] = system: Mus musculus; test: Neurotoxicity in albino CF1 mouse assessed as minimal motor impairment at 300 mg/kg, ip after 4 hrs by rotarod test; assay type: toxicity, organism-based; design: dose 300 mg/kg, route intraperitoneal; conditions: in vivo; method in brief: as §3
[34] = system: Mus musculus; test: Anticonvulsant activity in albino CF1 mouse assessed as protection against maximal electroshock-induced seizures at 300 mg/kg, ip after 0.5 hrs; assay type: functional, organism-based; design: dose 300 mg/kg; method in brief: as §3

With `CCCC(CCC)COC(=O)NC` the Activity [1] was “Non-toxic”, the Activity [2] was “inactive” and the Activity [3] was “Toxic”. For the same compound, the Activity [4] was “inactive”, the Activity [5] was “Active” and the Activity [6] was “inactive”. For the same compound, the Activity [7] was “inactive”, the Activity [8] was “Non-toxic” and the Activity [9] was “inactive”. For the same compound, the Activity [10] was “Toxic”, the Activity [11] was “Toxic” and the Activity [12] was “inactive”. For the same compound, the Activity [13] was “Non-toxic”, the Activity [14] was “Active” and the Activity [15] was “Non-toxic”. For the same compound, the Activity [16] was “Toxic”, the Activity [17] was “Non-toxic” and the Activity [18] was “inactive”. For the same compound, the Activity [19] was “Non-toxic”, the Activity [20] was “inactive” and the Activity [21] was “Toxic”. The Activity [22] was “inactive”, the Activity [23] was “Non-toxic” and the Activity [24] was “inactive”. For the same compound, the Activity [25] was “Toxic”, the Activity [26] was “Toxic” and the Activity [27] was “Non-toxic”. For the same compound, the Activity [28] was “inactive”, the Activity [29] was “Non-toxic” and the Activity [30] was “inactive”. For the same compound, the Activity [31] was “inactive”, the Activity [32] was “Toxic” and the Activity [33] was “Non-toxic”. The Activity [34] was “Active”.
